Reference: ChEMBL document CHEMBL2176993, “Jatrophane diterpenes from Euphorbia mellifera and their activity as P-glycoprotein modulators on multidrug-resistant mouse lymphoma and human colon adenocarcinoma cells” (J Nat Prod, 2012)

How the values were obtained:
[1] = target: T1, ATP-dependent translocase ABCB1 (Homo sapiens, UniProt P08183); experiment: Inhibition of MDR1-mediated rhodamine 123 uptake expressed in mouse L5178Y cells assessed as fluorescence activity ratio at 6 uM after 10 mins by flow cytometry relative to parent cells
T1 sequence (P08183 whole entry): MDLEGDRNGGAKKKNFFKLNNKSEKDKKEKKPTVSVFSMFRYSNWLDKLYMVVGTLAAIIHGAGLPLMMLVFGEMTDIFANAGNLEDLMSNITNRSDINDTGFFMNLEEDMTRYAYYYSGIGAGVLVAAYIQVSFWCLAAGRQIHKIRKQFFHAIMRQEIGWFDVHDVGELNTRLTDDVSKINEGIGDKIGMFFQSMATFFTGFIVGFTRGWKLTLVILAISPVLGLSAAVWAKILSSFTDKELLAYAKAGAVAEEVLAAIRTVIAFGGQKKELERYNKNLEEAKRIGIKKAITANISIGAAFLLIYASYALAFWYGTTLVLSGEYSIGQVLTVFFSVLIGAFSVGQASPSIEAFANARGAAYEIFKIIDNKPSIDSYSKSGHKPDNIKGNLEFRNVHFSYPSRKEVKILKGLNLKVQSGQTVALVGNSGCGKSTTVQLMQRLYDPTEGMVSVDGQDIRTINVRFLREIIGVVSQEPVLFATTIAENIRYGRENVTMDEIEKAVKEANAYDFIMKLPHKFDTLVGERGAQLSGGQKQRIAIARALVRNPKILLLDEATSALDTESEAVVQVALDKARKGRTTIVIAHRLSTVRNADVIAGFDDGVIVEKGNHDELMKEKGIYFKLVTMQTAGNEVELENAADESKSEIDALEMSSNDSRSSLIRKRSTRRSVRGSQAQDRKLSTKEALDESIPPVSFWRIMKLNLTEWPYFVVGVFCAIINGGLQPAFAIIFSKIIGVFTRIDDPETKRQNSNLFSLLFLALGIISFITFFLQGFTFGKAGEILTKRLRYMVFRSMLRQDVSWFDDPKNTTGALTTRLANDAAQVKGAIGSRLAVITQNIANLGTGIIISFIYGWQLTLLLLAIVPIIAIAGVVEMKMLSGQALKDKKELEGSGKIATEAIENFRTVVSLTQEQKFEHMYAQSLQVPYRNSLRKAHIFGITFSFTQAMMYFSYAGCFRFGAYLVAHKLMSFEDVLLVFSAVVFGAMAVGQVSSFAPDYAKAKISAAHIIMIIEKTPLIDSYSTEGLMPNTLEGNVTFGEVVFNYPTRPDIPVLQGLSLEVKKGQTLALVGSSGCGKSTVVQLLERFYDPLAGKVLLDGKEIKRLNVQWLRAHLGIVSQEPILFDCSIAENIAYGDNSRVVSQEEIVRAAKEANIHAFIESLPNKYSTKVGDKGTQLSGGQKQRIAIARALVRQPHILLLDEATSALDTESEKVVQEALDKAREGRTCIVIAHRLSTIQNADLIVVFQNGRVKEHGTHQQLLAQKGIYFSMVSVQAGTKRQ

COLO 320 [2] = experiment: Induction of apoptosis in human COLO320 cells preincubated assessed as early apoptosis at 20 uM for 40 mins measured after 24 hrs using annexin V/propidium iodide staining by flow cytometry; type: functional
How it was run: (§1)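 COLO 320 MDR cells at 2 × 10^5/mL were exposed to agent for 40 min at 37 °C, with 1% DMSO as solvent control. Cells were then washed twice in PBS and cultured overnight at 37 °C, 5% CO2. After 24 h, supernatant and trypsin-detached cells were pooled and centrifuged. Staining used an annexin V-FITC/propidium iodide kit (rapid protocol), read immediately by flow cytometry.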

[3] = target: T1, ATP-dependent translocase ABCB1; experiment: Inhibition of MDR1-mediated rhodamine 123 uptake expressed in mouse L5178Y cells assessed as fluorescence activity ratio at 2 ug/mL after 10 mins by flow cytometry relative to parent cells; type: cell-based; conditions: in the assay text read “2 uM” for “2 ug/mL”
How it was run: (§2)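 Mouse L5178Y cells, parental and human MDR1-transfected (kept with 60 ng/mL colchicine), were held at 2 × 10^6/mL in serum-free McCoy's 5A and given compound (2, 6, 20, 60 μM) for 10 min at room temperature. […] Rhodamine-123 (5.2 μM final) followed for 20 min at 37 °C; cells were washed twice into PBS. FL-1 of 10 000 cells was read by flow cytometry. FAR = treated/untreated MDR versus PAR.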

[4] = target: T1, ATP-dependent translocase ABCB1; experiment: Inhibition of MDR1-mediated rhodamine 123 uptake expressed in human COLO320 cells assessed as fluorescence activity ratio at 20 ug/mL after 10 mins by flow cytometry relative to parent cells; type: cell-based; conditions: in the assay text read “20 uM” for “20 ug/mL”
How it was run: (§3)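 COLO 320 MDR cells (and COLO 205) were held at 1 × 10^6/mL in serum-free RPMI 1640 and given compound (2 or 20 μM) for 10 min at room temperature. […] Rhodamine-123 (5.2 μM final) followed for 20 min at 37 °C; cells were washed twice into PBS. FL-1 of 10 000 cells was read by flow cytometry. FAR was calculated from treated/untreated resistant versus sensitive cells.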

[5] = target: T1, ATP-dependent translocase ABCB1; experiment: Inhibition of MDR1-mediated rhodamine 123 uptake expressed in mouse L5178Y cells assessed as fluorescence activity ratio at 60 ug/mL after 10 mins by flow cytometry relative to parent cells; type: cell-based; conditions: in the assay text read “60 uM” for “60 ug/mL”
How it was run: as §2

[6] = target: T1, ATP-dependent translocase ABCB1; experiment: Inhibition of MDR1-mediated rhodamine 123 uptake expressed in mouse L5178Y cells assessed as fluorescence activity ratio at 20 ug/mL after 10 mins by flow cytometry relative to parent cells; type: cell-based; conditions: in the assay text read “20 uM” for “20 ug/mL”
How it was run: as §2

[7] = Induction of cell death in human COLO320 cells preincubated at 20 uM for 40 mins measured after 24 hrs using annexin V/propidium iodide staining by flow cytometry; type: functional, COLO 320
How it was run: (§4)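 COLO 320 MDR cells in RPMI 1640 with 10% FBS, at 2 × 10^5/mL, were exposed for 40 min at 37 °C, with 1% DMSO as the solvent control. Cells were washed twice in PBS, then kept in medium overnight at 37 °C, 5% CO2. After 24 h, supernatant and trypsin-detached cells were pelleted and resuspended in PBS. Annexin V-FITC/PI quadrants were read by flow cytometry.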

COLO 320 [8] = experiment: Induction of apoptosis in human COLO320 cells preincubated assessed as late apoptosis at 20 uM for 40 mins measured after 24 hrs using annexin V/propidium iodide staining by flow cytometry; type: functional
How it was run: as §1

[9] = target: T1, ATP-dependent translocase ABCB1; experiment: Inhibition of MDR1-mediated rhodamine 123 uptake expressed in human COLO320 cells assessed as fluorescence activity ratio at 2 ug/mL after 10 mins by flow cytometry relative to parent cells; type: cell-based; conditions: in the assay text read “2 uM” for “2 ug/mL”
How it was run: as §3

COLO 320 [10] = experiment: Induction of apoptosis in human COLO320 cells preincubated assessed as early apoptosis at 200 uM for 40 mins measured after 24 hrs using annexin V/propidium iodide staining by flow cytometry; type: functional
How it was run: as §1

[11] = Induction of cell death in human COLO320 cells preincubated at 200 uM for 40 mins measured after 24 hrs using annexin V/propidium iodide staining by flow cytometry; type: functional, COLO 320
How it was run: as §4

COLO 320 [12] = experiment: Induction of apoptosis in human COLO320 cells preincubated assessed as late apoptosis at 200 uM for 40 mins measured after 24 hrs using annexin V/propidium iodide staining by flow cytometry; type: functional
How it was run: as §1

[13] = target: T1, ATP-dependent translocase ABCB1; experiment: Inhibition of MDR1-mediated rhodamine 123 uptake expressed in human COLO320 cells assessed as fluorescence activity ratio at 2 uM after 10 mins by flow cytometry relative to parent cells
[14] = target: T1, ATP-dependent translocase ABCB1; experiment: Inhibition of MDR1-mediated rhodamine 123 uptake expressed in mouse L5178Y cells assessed as fluorescence activity ratio at 2 uM after 10 mins by flow cytometry relative to parent cells

SMILES | Ratio [1] | Activity (COLO 320 [2]) | Ratio [3] | Ratio [4] | Ratio [5] | Ratio [6] | Activity [7] | Activity (COLO 320 [8]) | Ratio [9] | Activity (COLO 320 [10]) | Activity [11] | Activity (COLO 320 [12]) | Ratio [13] | Ratio [14]
CC(=O)O[C@@H]1[C@@H](OC(C)=O)C(C)(C)/C=C/[C@H](C)C(=O)[C@@]2(OC(C)=O)C[C@@H](C)[C@H](OC(=O)c3ccccc3)/C2=C/[C@](C)(O)[C@H]1OC(C)=O | 1.4 | 4.4% | 0.9 | 3 | 43.4 | 10.1 | 0.9% | 4.6% | 0.7 |  |  |  |  | 
c1ccc2c(c1)Nc1c(ccc3ccccc13)S2 |  |  |  |  |  |  |  |  |  | 17.55% | 3.24% | 58.56% |  | 
CC(=O)O[C@H]1[C@H](OC(C)=O)/C(C)=C\[C@H]2[C@@H](OC(=O)c3ccccc3)[C@@H](C)C[C@]2(OC(C)=O)[C@@H](OC(C)=O)[C@@H](C)/C=C/C(C)(C)[C@@H]1OC(C)=O (relative stereo) [EUPHOMELLIFERENE A] | 12.4 | 5.39% |  | 5.5 | 82.2 | 23.1 | 1.11% | 7.7% |  |  |  |  | 2 | 1.2
CC(=O)O[C@H]1[C@H](OC(C)=O)/C(C)=C\[C@H]2[C@@H](OC(=O)c3ccccc3)[C@@H](C)C[C@]2(O)[C@@H](OC(C)=O)[C@@H](C)/C=C/C(C)(C)[C@@H]1OC(C)=O (relative stereo) [EUPHOMELLIFERENE B] | 1.4 | 3% | 1.1 | 2.8 | 36.1 | 1.6 | 1.11% | 4.93% | 0.8 |  |  |  |  | 
CC(=O)O[C@H]1[C@H](OC(C)=O)/C(C)=C\[C@H]2[C@@H](OC(=O)c3ccccc3)[C@H](C)C[C@]2(O)C(=O)[C@@H](C)/C=C/C(C)(C)[C@@H]1OC(C)=O (relative stereo) [EUPHOMELLIFERINE] | 2.9 | 6.72% | 1.1 | 5.1 | 72.9 | 12.1 | 0.74% | 4.97% | 1.1 |  |  |  |  | 
